{"source": "ChEMBL document CHEMBL4823316", "about": "“Synthesis and evaluation of squaramide and thiosquaramide inhibitors of the DNA repair enzyme SNM1A” (Bioorg Med Chem, 2021)", "key": {"[1]": {"target": "T1, DNA cross-link repair 1A protein (Homo sapiens) (UniProt Q6PJP8)", "T1 sequence (whole entry)": "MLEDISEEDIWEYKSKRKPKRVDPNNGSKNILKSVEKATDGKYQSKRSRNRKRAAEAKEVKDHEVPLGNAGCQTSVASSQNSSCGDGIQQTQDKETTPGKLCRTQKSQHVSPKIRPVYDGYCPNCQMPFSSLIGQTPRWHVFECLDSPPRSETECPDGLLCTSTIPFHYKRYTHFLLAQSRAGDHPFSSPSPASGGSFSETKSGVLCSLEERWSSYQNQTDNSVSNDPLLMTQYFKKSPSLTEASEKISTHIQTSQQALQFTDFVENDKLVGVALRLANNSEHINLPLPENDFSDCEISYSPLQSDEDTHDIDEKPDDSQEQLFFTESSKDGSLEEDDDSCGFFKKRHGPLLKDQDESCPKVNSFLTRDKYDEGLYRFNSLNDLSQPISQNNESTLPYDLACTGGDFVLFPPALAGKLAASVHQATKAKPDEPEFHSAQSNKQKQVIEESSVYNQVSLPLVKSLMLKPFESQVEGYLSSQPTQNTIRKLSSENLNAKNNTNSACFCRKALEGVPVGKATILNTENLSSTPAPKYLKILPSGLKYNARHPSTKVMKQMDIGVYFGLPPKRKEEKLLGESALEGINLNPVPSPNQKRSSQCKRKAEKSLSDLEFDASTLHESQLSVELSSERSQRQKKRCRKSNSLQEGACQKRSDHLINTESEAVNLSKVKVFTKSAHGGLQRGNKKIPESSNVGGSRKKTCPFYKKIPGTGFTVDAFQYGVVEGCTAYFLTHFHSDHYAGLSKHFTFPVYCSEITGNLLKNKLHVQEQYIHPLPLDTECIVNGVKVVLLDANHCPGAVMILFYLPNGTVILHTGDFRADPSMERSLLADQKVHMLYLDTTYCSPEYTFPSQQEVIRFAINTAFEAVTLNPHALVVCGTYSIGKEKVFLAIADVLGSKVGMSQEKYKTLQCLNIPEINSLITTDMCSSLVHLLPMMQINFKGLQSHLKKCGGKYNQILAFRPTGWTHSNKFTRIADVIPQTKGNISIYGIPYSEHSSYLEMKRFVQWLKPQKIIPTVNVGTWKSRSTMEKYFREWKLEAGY", "assay": "Inhibition of SNM1A (unknown origin) assessed as reduction in oligonucleotide digestion at 1 mM using 21mer fluorescent oligonucleotide as substrate preincubated for 5 mins followed by substrate addition and measured after 1 hr by PAGE analysis", "details": "time 65.0 min"}, "[2]": {"assay": "Metal chelating activity assessed as Zn2+-compound complex formation by measuring equilibrium constant measured at 1:1 compound to metal ion ratio by UV-Vis titration based analysis", "outline": "(§1)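 Compounds in MeCN titrated with Zn(ClO₄)₂ and followed by UV–Vis. Binding constants for 1:1, 1:2 and 2:1 ligand–metal species were derived by global non-linear regression, comparing two- and three-species models. Described as qualitative.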"}, "[3]": {"assay": "Metal chelating activity assessed as Zn2+-compound complex formation by measuring equilibrium constant measured at 2:1 compound to metal ion ratio by UV-Vis titration based analysis", "outline": "as §1"}, "[4]": {"target": "T2, DNA cross-link repair 1A protein (Homo sapiens, UniProt Q6PJP8)", "T2 sequence (Q6PJP8 whole entry)": "T1 sequence (whole entry)", "assay": "Inhibition of SNM1A (unknown origin) by real time fluorescence assay", "outline": "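Real-time fluorescence assay of SNM1A exonuclease activity used to derive IC₅₀ from a concentration series. Unmodified thymidine run as control. Error bars from 6 independent repeats.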"}, "[5]": {"assay": "Metal chelating activity assessed as Zn2+-compound complex formation by measuring equilibrium constant measured at 1:2 compound to metal ion ratio by UV-Vis titration based analysis", "outline": "as §1"}, "[6]": {"target": "T1, DNA cross-link repair 1A protein (Homo sapiens)", "assay": "Inhibition of SNM1A (unknown origin) assessed as reduction in oligonucleotide digestion at 333 uM using 21mer fluorescent oligonucleotide as substrate preincubated for 5 mins followed by substrate addition and measured after 1 hr by PAGE analysis", "details": "time 65.0 min"}}, "note": "Activity calls are given as the source filed them. The calls are words filed in the database; no cut-off is given here."}
{"smiles": "Cc1cn([C@H]2C[C@H](O)[C@@H](CNc3c(O)c(=O)c3=O)O2)c(=O)[nH]c1=O", "values": [{"measurement": "inhibition", "setting": "[1]", "result": "inactive"}]}
{"smiles": "CN(O)c1c(N[C@H]2[C@@H](O)[C@H](n3ccc(=O)[nH]c3=O)O[C@@H]2CO)c(=O)c1=O", "values": [{"measurement": "inhibition", "setting": "[1]", "result": "Active"}]}
{"smiles": "Cc1cn([C@H]2C[C@H](O)[C@@H](CNc3c(Nc4ccccc4O)c(=O)c3=O)O2)c(=O)[nH]c1=O", "values": [{"measurement": "inhibition", "setting": "[1]", "result": "inactive"}]}
{"smiles": "CCOc1c(NC[C@H]2O[C@@H](n3cc(C)c(=O)[nH]c3=O)C[C@@H]2O)c(=O)c1=O", "values": [{"measurement": "inhibition", "setting": "[1]", "result": "inactive"}]}
{"smiles": "Cc1cn([C@H]2C[C@H](Nc3c(O)c(=O)c3=O)[C@@H](CO)O2)c(=O)[nH]c1=O", "values": [{"measurement": "Kb", "setting": "[2]", "result": "4 10^4/M"}, {"measurement": "Kb", "setting": "[3]", "result": "3.2 10^6/M"}]}
{"smiles": "CCN(CC)c1c(NC[C@H]2O[C@@H](n3cc(C)c(=O)[nH]c3=O)C[C@@H]2O)c(=O)c1=O", "values": [{"measurement": "inhibition", "setting": "[1]", "result": "inactive"}]}
{"smiles": "CCN(CC)c1c(N[C@H]2C[C@H](n3cc(C)c(=O)[nH]c3=O)O[C@@H]2CO)c(=S)c1=S", "values": [{"measurement": "inhibition", "setting": "[1]", "result": "Active"}]}
{"smiles": "Cc1cn([C@H]2C[C@H](O)[C@@H](CO)O2)c(=O)[nH]c1=O", "note": "[DOXRIBTIMINE]", "values": [{"measurement": "inhibition", "setting": "[1]", "result": "inactive"}, {"measurement": "IC50", "setting": "[4]", "result": "Not Active"}]}
{"smiles": "CCN(CC)c1c(NC[C@H]2O[C@@H](n3cc(C)c(=O)[nH]c3=O)C[C@@H]2O)c(=S)c1=S", "values": [{"measurement": "Kb", "setting": "[2]", "result": "6.8 10^5/M"}, {"measurement": "Kb", "setting": "[5]", "result": "1.7 10^2/M"}, {"measurement": "Kb", "setting": "[3]", "result": "1.2 10^6/M"}]}
{"smiles": "Cc1cn([C@H]2C[C@H](Nc3c(N(C)O)c(=O)c3=O)[C@@H](CO)O2)c(=O)[nH]c1=O", "values": [{"measurement": "inhibition", "setting": "[1]", "result": "Active"}, {"measurement": "inhibition", "setting": "[6]", "result": "Active"}, {"measurement": "Kb", "setting": "[2]", "result": "3 10^4/M"}, {"measurement": "Kb", "setting": "[5]", "result": "6.6 10^1/M"}]}
{"smiles": "Cc1cn([C@H]2C[C@H](O)[C@H](CNc3c(N[C@H]4C[C@H](n5cc(C)c(=O)[nH]c5=O)O[C@@H]4CO)c(=S)c3=S)O2)c(=O)[nH]c1=O", "values": [{"measurement": "inhibition", "setting": "[1]", "result": "Active"}]}
{"smiles": "Cc1cn([C@H]2C[C@H](O)[C@@H](CNc3c(NCCO)c(=O)c3=O)O2)c(=O)[nH]c1=O", "values": [{"measurement": "inhibition", "setting": "[1]", "result": "inactive"}]}
